Assay results from ChEMBL document CHEMBL2331520, “Synthesis, surface tension properties and antibacterial activities of amphiphilic D-galactopyranose derivatives” (Eur J Med Chem, 2013).
Converted amounts (≈) assume the structure as drawn.

How the values were obtained:
Staphylococcus aureus = test: Antibacterial activity against Staphylococcus aureus subsp aureus CIP 53.154 assessed as growth inhibition at 30 degC after 24 hrs by liquid broth dilution method; format: functional; conditions: CIP 53.154, 24 h
Summary of the method: (§1)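 Strains kept at -80 °C in LB broth with 20% glycerol and grown from 1% (v/v) stock in nutritive broth (yeast extract 1 g/L, meat extract 2 g/L, peptone 5 g/L, NaCl 5 g/L) at 30 °C. Overnight culture adjusted to 0.5 McFarland (~1.5 × 10⁸ cfu/mL). Compound stock 1 g/L in DMSO, serially diluted in broth 1:2 to 1:512, mixed 1:1 with inoculum. Incubation 24 h, 150 rpm, 30 °C. OD600 read; MIC = lowest concentration with no OD increase in all replicates versus negative control.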

[1] = test system: Mycolicibacterium smegmatis; test: Antibacterial activity against Mycobacterium smegmatis CIP 73.26 assessed as growth inhibition at 37 degC after 24 hrs by liquid broth dilution method; format: functional; conditions: CIP 73.26, 24 h
Summary of the method: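 Inoculum at 0.5 McFarland (~1.5 × 10⁸ cfu/mL). DMSO stock (1 g/L) serially diluted in the same medium 1:2 to 1:512. Shaken 24 h at 150 rpm, 37 °C. MIC = lowest concentration with no OD600 rise in any replicate versus negative control.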

[2] = test system: Geobacillus stearothermophilus; test: Antibacterial activity against Bacillus stearothermophilus ATTC 12980 assessed as growth inhibition at 30 degC after 24 hrs by liquid broth dilution method; format: functional; conditions: ATTC 12980, 24 h; summary of the method: as §1
Sinorhizobium meliloti = test: Antibacterial activity against Sinorhizobium meliloti Rm1021 assessed as growth inhibition at 30 degC after 24 hrs by liquid broth dilution method; format: functional; conditions: Rm1021, 24 h; summary of the method: as §1
Pseudomonas aeruginosa = test: Antibacterial activity against Pseudomonas aeruginosa CIP A22 assessed as growth inhibition at 30 degC after 24 hrs by liquid broth dilution method; format: functional; conditions: CIP A22, 24 h; summary of the method: as §1
Escherichia coli = test: Antibacterial activity against Escherichia coli ATCC 10536 assessed as growth inhibition at 30 degC after 24 hrs by liquid broth dilution method; format: functional; conditions: ATCC 10536, 24 h; summary of the method: as §1
Dickeya chrysanthemi = test: Antibacterial activity against Erwinia chrysanthemi EC3937 assessed as growth inhibition at 30 degC after 24 hrs by liquid broth dilution method; format: functional; conditions: EC3937, 24 h; summary of the method: as §1
Enterobacter cloacae = test: Antibacterial activity against Enterobacter cloacae ATCC 13047 assessed as growth inhibition at 30 degC after 24 hrs by liquid broth dilution method; format: functional; conditions: ATCC 13047, 24 h; summary of the method: as §1
Citrobacter freundii = test: Antibacterial activity against Citrobacter freundii ATCC 6750 assessed as growth inhibition at 30 degC after 24 hrs by liquid broth dilution method; format: functional; conditions: ATCC 6750, 24 h; summary of the method: as §1
Micrococcus luteus = test: Antibacterial activity against Micrococcus luteus CIP 53.45 assessed as growth inhibition at 30 degC after 24 hrs by liquid broth dilution method; format: functional; conditions: CIP 53.45, 24 h; summary of the method: as §1
[3] = Critical micelle concentration of the compound by wilhelmy method; format: physicochemical
Summary of the method: (§2)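 Wilhelmy plate method at 293 K. Concentrated solution added stepwise from a syringe into ultrapure water, stirred gently 30 s after each addition, then equilibrium surface tension read. Each value is the mean of at least three measurements (SD within ±1.5% of mean). Transducer precision 0.1 mN/m; platinum plate flame-cleaned. Surface tension plotted against molar concentration to give CMC and γCMC.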

[4] = Gamma critical micelle concentration of the compound by wilhelmy method; format: physicochemical; summary of the method: as §2

| Compound | MIC (Staphylococcus aureus) [µg/mL] | MIC [1] [µg/mL] | MIC [2] [µg/mL] | MIC (Sinorhizobium meliloti) [µg/mL] | MIC (Pseudomonas aeruginosa) [µg/mL] | MIC (Escherichia coli) [µg/mL] | MIC (Dickeya chrysanthemi) [µg/mL] | MIC (Enterobacter cloacae) [µg/mL] | MIC (Citrobacter freundii) [µg/mL] | MIC (Micrococcus luteus) [µg/mL] | CMC [3] | gammaCMC [4] |
| --- | --- | --- | --- | --- | --- | --- | --- | --- | --- | --- | --- | --- |
| CCCCCCCCCCCCOCC#CCOC[C@H]1O[C@@H]2OC(C)(C)O[C@@H]2[C@H]2OC(C)(C)O[C@H]21 | 125 (≈ 252 µM) | 62.5 (≈ 126 µM) | 15.6 (≈ 31.4 µM) | 62.5 (≈ 126 µM) | 62.5 (≈ 126 µM) | 62.5 (≈ 126 µM) | 62.5 (≈ 126 µM) | 62.5 (≈ 126 µM) | 62.5 (≈ 126 µM) |  |  |  |
| CCCCCCCCCCCCOc1ccc(OC[C@H]2O[C@@H]3OC(C)(C)O[C@@H]3[C@H]3OC(C)(C)O[C@H]32)cc1 | 125 (≈ 240 µM) | 62.5 (≈ 120 µM) | 62.5 (≈ 120 µM) | 62.5 (≈ 120 µM) | 125 (≈ 240 µM) | 62.5 (≈ 120 µM) | 62.5 (≈ 120 µM) | 62.5 (≈ 120 µM) | 62.5 (≈ 120 µM) | 31.2 (≈ 60 µM) |  |  |
| CCCCCCCCOCCCCOC[C@H]1O[C@H](O)[C@H](O)[C@@H](O)[C@H]1O | 125 (≈ 343 µM) | 62.5 (≈ 171 µM) | 62.5 (≈ 171 µM) | 62.5 (≈ 171 µM) | 62.5 (≈ 171 µM) | 62.5 (≈ 171 µM) | 62.5 (≈ 171 µM) | 62.5 (≈ 171 µM) | 125 (≈ 343 µM) | 62.5 (≈ 171 µM) | 0.3 mmol/L | 30 mN/meter |
| CCCCCCCCOCC#CCOC[C@H]1O[C@H](O)[C@H](O)[C@@H](O)[C@H]1O | 125 (≈ 347 µM) | 62.5 (≈ 173 µM) | 62.5 (≈ 173 µM) | 62.5 (≈ 173 µM) | 125 (≈ 347 µM) | 62.5 (≈ 173 µM) | 62.5 (≈ 173 µM) | 62.5 (≈ 173 µM) | 125 (≈ 347 µM) | 62.5 (≈ 173 µM) | 0.06 mmol/L | 30 mN/meter |
| CCCCCCCCOc1ccc(OC[C@H]2O[C@H](O)[C@H](O)[C@@H](O)[C@H]2O)cc1 | 125 (≈ 325 µM) | 62.5 (≈ 163 µM) | 62.5 (≈ 163 µM) | 62.5 (≈ 163 µM) | 125 (≈ 325 µM) | 62.5 (≈ 163 µM) | 62.5 (≈ 163 µM) | 62.5 (≈ 163 µM) | 125 (≈ 325 µM) | 62.5 (≈ 163 µM) | Not Active | Not Active |
| CCCCCCCCCCCCOCCCCOC[C@H]1O[C@H](O)[C@H](O)[C@@H](O)[C@H]1O | 125 (≈ 297 µM) | 62.5 (≈ 149 µM) | 31.2 (≈ 74.3 µM) | 62.5 (≈ 149 µM) | 62.5 (≈ 149 µM) | 62.5 (≈ 149 µM) | 62.5 (≈ 149 µM) | 62.5 (≈ 149 µM) | 62.5 (≈ 149 µM) | 15.6 (≈ 37.1 µM) | 0.023 mmol/L | 48 mN/meter |
| CCCCCCCCCCCCOCC#CCOC[C@H]1O[C@H](O)[C@H](O)[C@@H](O)[C@H]1O | 62.5 (≈ 150 µM) | 62.5 (≈ 150 µM) | 7.81 (≈ 18.7 µM) | 31.2 (≈ 75 µM) | 62.5 (≈ 150 µM) | 62.5 (≈ 150 µM) | 62.5 (≈ 150 µM) | 62.5 (≈ 150 µM) | 62.5 (≈ 150 µM) | 3.91 (≈ 9.39 µM) | 0.032 mmol/L | 35 mN/meter |
| CCCCCCCCCCCCOc1ccc(OC[C@H]2O[C@H](O)[C@H](O)[C@@H](O)[C@H]2O)cc1 | 125 (≈ 284 µM) | 62.5 (≈ 142 µM) | 62.5 (≈ 142 µM) | 62.5 (≈ 142 µM) | 62.5 (≈ 142 µM) | 62.5 (≈ 142 µM) | 62.5 (≈ 142 µM) | 62.5 (≈ 142 µM) | 125 (≈ 284 µM) | 62.5 (≈ 142 µM) | 3.1 mmol/L | 54 mN/meter |
| O=C(N[C@H](CO)[C@H](O)c1ccc([N+](=O)[O-])cc1)C(Cl)Cl [CHLORAMPHENICOL] | < 0.98 | 1.95 (≈ 6.03 µM) | 3.9 (≈ 12.1 µM) | < 0.98 | 1.95 (≈ 6.03 µM) | < 0.98 | 0.98 (≈ 3.03 µM) | < 0.98 | 7.8 (≈ 24.1 µM) | < 0.98 |  |  |
